# Experimental data gathered from unrelated publications.
# PDE2A: cGMP-dependent 3',5'-cyclic phosphodiesterase (PDE2A, Homo sapiens, UniProt O00408)
# MMP8: Neutrophil collagenase (MMP8, Homo sapiens, UniProt P22894)
Structure (SMILES),target,test,setting,inhibition
Cc1ncc(C)n2nc(/C=C/c3nc(N4CCCC4)cc(N4CCOCC4)n3)nc12,PDE2A,"enzyme activity, inhibitor",10 µM,38%
CN(C)C(=O)COC(=O)Cc1ccc(OC(=O)c2ccc(NC(=N)N)cc2)cc1,MMP8,"enzyme activity, inhibitor",10 µM,33%
CC(C)=CCC[C@]1(C)C=Cc2c(O)c3c(c(CC=C(C)C)c2O1)O[C@]12C(=C[C@@H]4C[C@H]1C(C)(C)O[C@@]2(C/C=C(/C)C(=O)O)C4=O)C3=O,"N-lysine methyltransferase KMT5A (KMT5A, Homo sapiens, UniProt Q9NQR1)",cell-free assay,10 µM,18%
Cn1cc(-c2cc(F)cc(N3CCn4c(cc5c4CCCC5)C3=O)c2CO)cc(Nc2ccc(N3CCN(C4COC4)CC3)cn2)c1=O,"G protein-coupled receptor kinase 3 (GRK3, Homo sapiens, UniProt P35626)","enzyme activity, inhibitor",0.1 µM,0%
COc1ccc(S(=O)(=O)N(CC(=O)NO)CC(C)C)cc1,MMP8,"enzyme activity, inhibitor",10 nM,5%
C#Cc1n[nH]c2c(-c3cn(C(C)c4ccccn4)c(=O)[nH]c3=O)cc(F)cc12 (centres unmarked),"Misshapen-like kinase 1 (MINK1, Homo sapiens, UniProt Q8N4C8)","enzyme activity, inhibitor",1 µM,-10.4%
c1ccc(C(NCCNC(c2ccccc2)c2ccccc2)c2ccccc2)cc1,"Carbonic anhydrase 2 (CA2, Homo sapiens, UniProt P00918)","enzyme activity, inhibitor",10 µM,-7%
CN(CCN1CCC(OC(=O)Nc2ccccc2-c2ccccc2)CC1)C(=O)c1ccc(CN2CCC(C(N)=O)CC2)cc1,PDE2A,"enzyme activity, inhibitor",1 µM,1%
Clc1ccc2c(C3CCN(CCc4c[nH]c5ccccc45)CC3)c[nH]c2c1,"Androgen receptor (AR, Homo sapiens, UniProt P10275)","ligand displacement, radioligand",10 µM,25%
Cn1cc(-c2cccc(N3CCc4c(sc5c4CC(C)(C)C5)C3=O)c2CO)cc(Nc2ccncn2)c1=O,"Dual specificity mitogen-activated protein kinase kinase 6 (MAP2K6, Homo sapiens, UniProt P52564)","enzyme activity, inhibitor",1 µM,11%
COc1cc(Nc2ncc(F)c(Nc3ccc4c(n3)NC(=O)C(C)(C)O4)n2)cc(OC)c1OC,"Receptor-interacting serine/threonine-protein kinase 4 (RIPK4, Homo sapiens, UniProt P57078)",binding,10 µM,96%
O=C(Nc1cccnn1)N1CCN([C@@H]2CCOc3cc(C(F)(F)F)ccc32)CC1,"5-hydroxytryptamine receptor 1D (Htr1d, Rattus norvegicus, UniProt P28565)",cell-free assay,20 µM,4%
CCN(CC)CCCC[C@H](NC(=O)[C@H](CC(C)C)NC(=O)[C@H](C)NC(=O)[C@H](Cc1ccccc1)NC(=O)c1ccc(C(C)(C)C)cc1)C(=O)N[C@@H](CO)C(=O)OC,"Cholecystokinin receptor type A (CCKAR, Homo sapiens, UniProt P32238)","ligand displacement, radioligand",10 µM,33%
CCOC(=O)c1ccc(OC(=O)CCCCCNC(=N)N)cc1,MMP8,"enzyme activity, inhibitor",10 µM,7%
